Assay results taken from ChEMBL document CHEMBL2384924, “Antagonists for the orphan G-protein-coupled receptor GPR55 based on a coumarin scaffold” (J Med Chem, 2013).
Active and inactive are the calls of the source. Unless noted, the calls are words filed in the database; no cut-off is given here.

Columns and labels:
Cannabinoid receptor 2 [1] = target: T1, Cannabinoid receptor 2 (Homo sapiens, UniProt P34972); assay: Agonist activity at human CB2 receptor expressed in CHOK1 cells assessed as […] of forskolin-stimulated cAMP level at 10 uM; format: functional, cell-based; conditions: CHO-K1
[2] = target: T2, G-protein coupled receptor 55 (Homo sapiens, UniProt Q9Y2T6); assay: Antagonist activity at human GPR55 transfected in CHO cells assessed as inhibition of LPI-induced beta-arrestin recruitment incubated 60 mins prior to LPI addition by beta-arrestin translocation assay; format: cell-based
Method in brief: (§1)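 CHO cells stably expressing human GPR55 were seeded at 20,000 cells/well for 24 h at 37°C. Compound in PBS/10% DMSO/0.1% BSA was added 60 min before 1 µM LPI. Galacton-Star/Emerald-II/lysis buffer (pH 8) was applied for 60 min at RT, with luminescence read-out. Screening was at 10 µM (% inhibition). IC50 was measured where inhibition exceeded 60%. Three independent experiments in duplicate.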

[3] = target: T3, N-arachidonyl glycine receptor (Homo sapiens) (UniProt Q14330); assay: Antagonist activity at human GPR18 transfected in CHO cells assessed as delta9-THC-induced beta-arrestin recruitment at 10 uM incubated 60 mins prior to delta9-THC addition by beta-arrestin translocation assay; format: cell-based; set-up: scale not given: the % may be the effect or the level left
T3 sequence (whole entry): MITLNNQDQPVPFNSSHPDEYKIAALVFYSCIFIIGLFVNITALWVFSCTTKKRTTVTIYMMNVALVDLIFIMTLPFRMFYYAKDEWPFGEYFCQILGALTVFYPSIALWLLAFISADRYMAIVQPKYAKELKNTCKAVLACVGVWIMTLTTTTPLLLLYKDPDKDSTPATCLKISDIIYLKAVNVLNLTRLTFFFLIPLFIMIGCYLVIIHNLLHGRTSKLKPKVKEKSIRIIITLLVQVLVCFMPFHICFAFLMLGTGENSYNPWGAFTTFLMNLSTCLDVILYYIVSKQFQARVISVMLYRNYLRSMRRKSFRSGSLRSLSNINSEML
Method in brief: (§2)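 CHO cells stably expressing human GPR18 were seeded at 20,000 cells/well for 24 h at 37°C. Compound in PBS/10% DMSO/0.1% BSA was added 60 min before the GPR18 agonist 3 at 10 µM. The supplier's detection reagent was used, and luminescence was read after 60 min at RT. Screening was at 10 µM (% inhibition); IC50 from concentration-inhibition curves. Three independent experiments in duplicate.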

[4] = target: T2, G-protein coupled receptor 55; assay: Agonist activity at human GPR55 transfected in CHO cells at 10 uM after 90 mins by beta-arrestin translocation assay; format: cell-based
Method in brief: (§3)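 CHO cells stably expressing human GPR55 (β-galactosidase fragment complementation) were seeded at 20,000 cells/well in Opti-MEM with 2% FCS for 24 h at 37°C. Compound was diluted in PBS with 10% DMSO and 0.1% BSA, screened at 10 µM and incubated 90 min at 37°C. Galacton-Star/Emerald-II/lysis buffer (1:5:19) was added for 60 min at RT, then luminescence was read. Response is relative to 1 µM LPI (100%).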

[5] = target: T4, N-arachidonyl glycine receptor (Homo sapiens, UniProt Q14330); assay: Antagonist activity at human GPR18 transfected in CHO cells assessed as delta9-THC-induced beta-arrestin recruitment incubated 60 mins prior to delta9-THC addition by beta-arrestin translocation assay; format: cell-based; method in brief: as §2
T4 sequence (Q14330 whole entry): T3 sequence (whole entry)

Cannabinoid receptor 1 [6] = target: T5, Cannabinoid receptor 1 (Homo sapiens, UniProt P21554); assay: Agonist activity at human CB1 receptor expressed in CHOK1 cells assessed as […] of forskolin-stimulated cAMP level at 10 uM; format: functional, cell-based; conditions: CHO-K1
Cannabinoid receptor 2 [7] = target: T1, Cannabinoid receptor 2; assay: Displacement of [3H]-CP55,940 from human CB2 receptor transfected in CHOK1 cells; format: cell-based, CHO-K1
Method in brief: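 CHO cells stably expressing human CB2 supplied the membranes, 1 µg protein per vial. Compounds were screened at 10 µM, and full competition curves were run where inhibition was about 50% or more. Three independent experiments in duplicate.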

Cannabinoid receptor 1 [8] = target: T5, Cannabinoid receptor 1; assay: Displacement of [3H]-CP55,940 from human CB1 receptor transfected in CHOK1 cells; format: cell-based, CHO-K1
Cannabinoid receptor 2 [9] = target: T1, Cannabinoid receptor 2; assay: Displacement of [3H]-CP55,940 from human CB2 receptor transfected in CHOK1 cells at 10 uM; format: cell-based; conditions: CHO-K1
Method in brief: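 Competition binding used membranes from CHO cells stably expressing human CB2 (1 µg protein per vial) and [3H]CP55,940 at 0.1 nM final. Compound stocks were in DMSO (2.5% final). Compound was tested at 10 µM as % inhibition of radioligand binding. Three independent experiments in duplicate.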

Cannabinoid receptor 1 [10] = target: T5, Cannabinoid receptor 1; assay: Displacement of [3H]-CP55,940 from human CB1 receptor transfected in CHOK1 cells at 10 uM; format: cell-based; conditions: CHO-K1
Method in brief: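 Human CB1 from membrane preparations of stably transfected CHO cells, 25 µg protein per vial. Competition with [3H]CP55,940 at 0.1 nM final, with test compound at 10 µM, read as % inhibition of radioligand binding. Final DMSO 2.5%. Three independent experiments in duplicate.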

[11] = target: T2, G-protein coupled receptor 55; assay: Agonist activity at human GPR55 transfected in CHO cells after 90 mins by beta-arrestin translocation assay relative to LPI; format: cell-based; method in brief: as §3
Cannabinoid receptor 1 [12] = target: T5, Cannabinoid receptor 1; assay: Antagonist activity at human CB1 receptor expressed in CHOK1 cells assessed as inhibition of forskolin-stimulated cAMP level at 10 uM; format: functional, cell-based; conditions: CHO-K1
Cannabinoid receptor 2 [13] = target: T1, Cannabinoid receptor 2; assay: Antagonist activity at human CB2 receptor expressed in CHOK1 cells assessed as inhibition of forskolin-stimulated cAMP level at 10 uM; format: functional, cell-based; conditions: CHO-K1
[14] = target: T2, G-protein coupled receptor 55; assay: Antagonist activity at human GPR55 expressed in HEK293 cells assessed as inhibition of LPI-induced beta-arrestin recruitment incubated 60 mins prior to LPI addition by beta-arrestin translocation assay; format: cell-based; set-up: scale not given: the % may be the effect or the level left
[15] = target: T2, G-protein coupled receptor 55; assay: Antagonist activity at human GPR55 transfected in CHO cells assessed as inhibition of LPI-induced beta-arrestin recruitment incubated 60 mins prior to LPI addition by Gaddum method; format: cell-based
Method in brief: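 In the human GPR55 CHO β-arrestin luminescence assay, full LPI concentration-response curves were run without and with 3-4 antagonist concentrations. Antagonist was preincubated 1 h, then incubated with agonist […]. KB was estimated by the Gaddum method. Three independent experiments in duplicate.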

[16] = target: T2, G-protein coupled receptor 55; assay: Antagonist activity at human GPR55 transfected in CHO cells assessed as inhibition of LPI-induced beta-arrestin recruitment at 10 uM incubated 60 mins prior to LPI addition by beta-arrestin translocation assay; format: cell-based; set-up: scale not given: the % may be the effect or the level left; method in brief: as §1

T2 sequence (Q9Y2T6 whole entry): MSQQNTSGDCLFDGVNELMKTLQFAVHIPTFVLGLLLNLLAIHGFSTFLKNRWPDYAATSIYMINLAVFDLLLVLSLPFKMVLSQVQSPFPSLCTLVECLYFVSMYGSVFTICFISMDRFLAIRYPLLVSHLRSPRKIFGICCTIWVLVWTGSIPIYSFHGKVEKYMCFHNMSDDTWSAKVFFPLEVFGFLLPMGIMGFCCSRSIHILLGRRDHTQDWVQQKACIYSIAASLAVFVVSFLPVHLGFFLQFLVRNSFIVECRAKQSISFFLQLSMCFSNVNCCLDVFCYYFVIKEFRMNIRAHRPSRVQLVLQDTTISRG
T5 sequence (P21554 whole entry): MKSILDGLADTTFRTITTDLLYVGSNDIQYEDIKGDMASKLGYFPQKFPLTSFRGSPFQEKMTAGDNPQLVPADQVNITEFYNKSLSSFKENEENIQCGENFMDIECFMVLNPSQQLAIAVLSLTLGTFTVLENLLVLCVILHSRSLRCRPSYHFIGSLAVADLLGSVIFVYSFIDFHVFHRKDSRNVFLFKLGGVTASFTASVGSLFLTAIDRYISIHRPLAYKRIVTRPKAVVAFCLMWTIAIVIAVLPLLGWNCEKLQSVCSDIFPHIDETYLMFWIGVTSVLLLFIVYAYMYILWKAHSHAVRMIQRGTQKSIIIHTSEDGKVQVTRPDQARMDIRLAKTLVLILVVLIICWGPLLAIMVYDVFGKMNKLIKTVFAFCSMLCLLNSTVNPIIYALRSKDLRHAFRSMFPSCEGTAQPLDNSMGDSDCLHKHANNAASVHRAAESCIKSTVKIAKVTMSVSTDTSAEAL
T1 sequence (P34972 whole entry): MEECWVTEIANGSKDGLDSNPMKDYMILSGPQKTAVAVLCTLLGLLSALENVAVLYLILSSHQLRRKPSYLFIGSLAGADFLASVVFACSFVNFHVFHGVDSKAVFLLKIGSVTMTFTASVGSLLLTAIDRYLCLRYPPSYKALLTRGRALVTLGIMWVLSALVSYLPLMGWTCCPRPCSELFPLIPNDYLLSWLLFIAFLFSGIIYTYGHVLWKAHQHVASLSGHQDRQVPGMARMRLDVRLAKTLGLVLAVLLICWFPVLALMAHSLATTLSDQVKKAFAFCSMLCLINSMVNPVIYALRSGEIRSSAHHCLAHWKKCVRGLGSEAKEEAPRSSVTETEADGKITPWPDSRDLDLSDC

For CCCCC1(c2cc(O)c3cc(Cc4ccccc4O)c(=O)oc3c2)CCCC1, the Activity (Cannabinoid receptor 2 [1]) was “Active”, the IC50 [2] was 0.854 µM and the Activity [3] was 57%. For the same compound, the Activity [4] was “inactive”.
In the case of CCCCCCC(C)(C)c1cc(O)c2cc(Cc3ccccc3)c(=O)oc2c1, the IC50 [5] is reported as 8.1 µM, the Activity (Cannabinoid receptor 2 [1]) is reported as “Active” and the IC50 [2] is reported as 0.358 µM. For the same compound, the Activity (Cannabinoid receptor 1 [6]) was “Active” and the Activity [4] was “inactive”.
For Cc1cc2c(C(C)C)ccc(C)c2oc1=O, the IC50 [5] was > 10 µM, the Ki (Cannabinoid receptor 2 [7]) was > 10 µM and the Ki (Cannabinoid receptor 1 [8]) was > 10 µM. It also gave an IC50 [2] of 3.45 µM, an Activity (Cannabinoid receptor 2 [9]) of 0% and an Activity (Cannabinoid receptor 1 [10]) of 26%. For the same compound, the Activity [3] was 11% and the Activity [4] was “inactive”.
With Cc1ccc(C(C)C)c2cc(Cc3ccccc3)c(=O)oc12 the IC50 [5] was > 10 µM, the Ki (Cannabinoid receptor 2 [7]) was > 10 µM and the Ki (Cannabinoid receptor 1 [8]) was > 10 µM. The IC50 [2] was 5.33 µM, the Activity (Cannabinoid receptor 2 [9]) was 24% and the Activity (Cannabinoid receptor 1 [10]) was 24%. For the same compound, the Activity [3] was 12% and the Activity [4] was “inactive”.
With CCCCCCC(C)(C)c1cc(O)c2cc(Cc3ccccc3O)c(=O)oc2c1 the IC50 [5] was 15.9 µM, the Activity (Cannabinoid receptor 2 [1]) was “Active” and the IC50 [2] was 0.261 µM. For the same compound, the Activity [4] was “inactive”.
CCCCC/C=C\C/C=C\C/C=C\C/C=C\CCCC(=O)O[C@H](CO)COP(=O)(O)O[C@@H]1[C@H](O)[C@H](O)[C@@H](O)[C@H](O)[C@H]1O was tested, and the EC50 [11] was 1 µM.
With CCCCCc1cc(OC)c2cc(Cc3ccc(Br)cc3)c(=O)oc2c1 the inhibition (Cannabinoid receptor 1 [12]) was “Active”, the IC50 [5] was > 10 µM and the Ki (Cannabinoid receptor 2 [7]) was 0.578 µM. The Ki (Cannabinoid receptor 1 [8]) was 10.2 µM, the IC50 [2] was 3.76 µM and the inhibition (Cannabinoid receptor 2 [13]) was “Active”. For the same compound, the Activity [3] was 30% and the Activity [4] was “inactive”.
With CCCCCc1cc(OC)c2cc(Cc3ccc(Cl)cc3)c(=O)oc2c1 the inhibition (Cannabinoid receptor 1 [12]) was “Active”, the IC50 [5] was 10 µM and the Activity (Cannabinoid receptor 2 [1]) was “Active”. It also gave a Ki (Cannabinoid receptor 2 [7]) of 0.578 µM, a Ki (Cannabinoid receptor 1 [8]) of 0.613 µM and an IC50 [2] of 3.29 µM. For the same compound, the Activity [3] was 50% and the Activity [4] was “inactive”.
With Cc1ccc(C(C)C)c2cc(Cc3ccccc3O)c(=O)oc12 the IC50 [5] was > 10 µM, the IC50 [2] was 1.77 µM and the Activity (Cannabinoid receptor 2 [9]) was 24%. The Activity (Cannabinoid receptor 1 [10]) was 31%, the Activity [3] was 32% and the Activity [4] was “inactive”.
CCCCC1(c2cc(O)c3cc(Cc4ccccc4O)c(=O)oc3c2)CCCCC1 was tested, and the IC50 [5] was ≥ 10 µM, the Activity (Cannabinoid receptor 2 [1]) was “Active” and the IC50 [2] was 0.961 µM. For the same compound, the Activity [3] was 59% and the Activity [4] was “inactive”.
CCCc1cc(O)c2c(c1)OC(C)(C)[C@@H]1CCC(C)=C[C@@H]21 was tested, and the Activity [14] was 50%.
C=C(C)[C@@H]1CCC(C)=C[C@H]1c1c(O)cc(CCC)cc1O showed an Activity [14] of 56%.
In the case of CCCCCc1cc(OC)c2cc(Cc3ccccc3C)c(=O)oc2c1, the inhibition (Cannabinoid receptor 1 [12]) is reported as “Active”, the IC50 [5] is reported as > 10 µM and the Activity (Cannabinoid receptor 2 [1]) is reported as “Active”. The IC50 [2] was 5.08 µM, the Activity [3] was 34% and the Activity [4] was “inactive”.
In the case of CCCCCc1cc(OC)c2cc(Cc3ccccc3OC)c(=O)oc2c1, the IC50 [5] is reported as > 10 µM, the Activity (Cannabinoid receptor 2 [1]) is reported as “Active” and the IC50 [2] is reported as 6.35 µM. For the same compound, the Activity [3] was 20%, the Activity (Cannabinoid receptor 1 [6]) was “Active” and the Activity [4] was “inactive”.
With CCCCCc1cc(O)c2cc(Cc3cccc(O)c3)c(=O)oc2c1 the inhibition (Cannabinoid receptor 1 [12]) was “Active”, the IC50 [5] was > 10 µM and the IC50 [2] was 10.6 µM. The inhibition (Cannabinoid receptor 2 [13]) was “Active”, the Activity [3] was 27% and the Activity [4] was “inactive”.
With CCCCCc1cc(OC)c2cc(Cc3cccc(OC)c3)c(=O)oc2c1 the IC50 [5] was > 10 µM, the Activity (Cannabinoid receptor 2 [1]) was “Active” and the IC50 [2] was 3.23 µM. For the same compound, the Kb ([2]; read-out: pA2 (converted)) was 7.94 pM, the Activity [3] was 33% and the Activity (Cannabinoid receptor 1 [6]) was “Active”. The Activity [4] was “inactive” and the Kb [15] was 16.5 µM.
CCCCC1(c2cc(OC)c3cc(Cc4ccccc4OC)c(=O)oc3c2)CCCCC1 was tested, and the IC50 [5] was > 10 µM, the Ki (Cannabinoid receptor 2 [7]) was ≥ 10 µM and the Ki (Cannabinoid receptor 1 [8]) was ≥ 10 µM. For the same compound, the IC50 [2] was > 10 µM, the Activity (Cannabinoid receptor 2 [9]) was 45% and the Activity (Cannabinoid receptor 1 [10]) was 42%. For the same compound, the Activity [16] was 44%, the Activity [3] was 33% and the Activity [4] was “inactive”.
CCCCCCCC(C)(C)c1cc(OC)c2cc(Cc3ccccc3OC)c(=O)oc2c1 was tested, and the IC50 [5] was > 10 µM, the IC50 [2] was > 10 µM and the Activity (Cannabinoid receptor 2 [9]) was 47%. It also gave an Activity (Cannabinoid receptor 1 [10]) of 51%, an Activity [16] of 31% and an Activity [3] of 33%. The Activity [4] was “inactive”.
In the case of CCCCCCCC(C)(C)c1cc(O)c2cc(Cc3ccccc3O)c(=O)oc2c1, the IC50 [5] is reported as 12.5 µM, the Activity (Cannabinoid receptor 2 [1]) is reported as “Active” and the IC50 [2] is reported as 0.113 µM. For the same compound, the inhibition [2] was “Dose-dependent effect”, the Activity [4] was “inactive” and the Kb [15] was 0.561 µM.
